# Measured values taken from ChEMBL document CHEMBL5058577, “EUbOPEN Chemogenomics Library 2 (Multiplex)” (2022).
# Test system: Fibroblast
# Experiment: Multiplex assay against human fibroblast
# Format: toxicity, cell-based
# Procedure, shortened: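 Live cells carried four stains from seeding: Hoechst33342, BioTracker Green Microtubule Cytoskeleton Dye, MitoTracker Red and Annexin V Alexa Fluor 680. They were imaged on a CQ1 microscope at 37°C and 5% CO2 after compound addition. Using CellPathfinder machine-learning gating, cells were split into Hoechst high-intensity objects or normal cells, normal cells into healthy, pyknosed or fragmented nuclei, and pyknosed cells into mitotic or apoptotic; tubulin, mitochondrial-mass and membrane-permeability phenotypes are per cents of healthy-nucleus cells.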
# [1] = 12 h, 1 µM, compound concentration 1 uM, replicate 1
# [2] = 12 h, 1 µM, compound concentration 1 uM, replicate 2
# [3] = 12 h, 10 µM, compound concentration 10 uM, replicate 1
# [4] = 12 h, 10 µM, compound concentration 10 uM, replicate 2
# [5] = 24 h, 1 µM, compound concentration 1 uM, replicate 1
# [6] = 24 h, 1 µM, compound concentration 1 uM, replicate 2
# [7] = 24 h, 10 µM, compound concentration 10 uM, replicate 1
# [8] = 24 h, 10 µM, compound concentration 10 uM, replicate 2
# [9] = 48 h, 1 µM, compound concentration 1 uM, replicate 1
# [10] = 48 h, 1 µM, compound concentration 1 uM, replicate 2
# [11] = 48 h, 10 µM, compound concentration 10 uM, replicate 1
# [12] = 48 h, 10 µM, compound concentration 10 uM, replicate 2
compound,measurement,setting,value
COc1cccc2c1c(NS(=O)(=O)c1ccc(Cl)s1)nn2Cc1cccc(CNC(=O)C(C)(C)O)c1,Population Apoptotic (%),[1],43%
same,Population Fragmented Nuclei (%),[1],16%
same,Population Healthy Nuclei (%),[1],66%
same,Population Hoechst High Intensity Objects (%),[1],0%
same,Population Membrane Permeable-Phenotype (%),[1],1%
same,Population Mitochondria Different-Phenotype (%),[1],2%
same,Population Mitotic Cells (%),[1],56%
same,Population Normal (%),[1],99%
same,Population Pyknosed Nuclei (%),[1],17%
same,Population Tubulin-Different-Phenotype (%),[1],27%
same,Total Cell Count,[1],134
same,Population Apoptotic (%),[2],33%
same,Population Fragmented Nuclei (%),[2],26%
same,Population Healthy Nuclei (%),[2],54%
same,Population Membrane Permeable-Phenotype (%),[2],4%
same,Population Mitochondria Different-Phenotype (%),[2],1%
same,Population Mitotic Cells (%),[2],66%
same,Population Normal (%),[2],100%
same,Population Pyknosed Nuclei (%),[2],18%
same,Population Tubulin-Different-Phenotype (%),[2],18%
same,Total Cell Count,[2],112
same,Population Apoptotic (%),[3],42%
same,Population Fragmented Nuclei (%),[3],13%
same,Population Healthy Nuclei (%),[3],72%
same,Population Hoechst High Intensity Objects (%),[3],2%
same,Population Membrane Permeable-Phenotype (%),[3],1%
same,Population Mitochondria Different-Phenotype (%),[3],11%
same,Population Mitotic Cells (%),[3],57%
same,Population Normal (%),[3],97%
same,Population Pyknosed Nuclei (%),[3],13%
same,Population Tubulin-Different-Phenotype (%),[3],37%
same,Total Cell Count,[3],211
same,Population Apoptotic (%),[4],41%
same,Population Fragmented Nuclei (%),[4],24%
same,Population Healthy Nuclei (%),[4],55%
same,Population Hoechst High Intensity Objects (%),[4],7%
same,Population Membrane Permeable-Phenotype (%),[4],7%
same,Population Mitochondria Different-Phenotype (%),[4],4%
same,Population Mitotic Cells (%),[4],58%
same,Population Normal (%),[4],92%
same,Population Pyknosed Nuclei (%),[4],19%
same,Population Tubulin-Different-Phenotype (%),[4],55%
same,Total Cell Count,[4],174
same,Population Apoptotic (%),[5],55%
same,Population Fragmented Nuclei (%),[5],19%
same,Population Healthy Nuclei (%),[5],68%
same,Population Hoechst High Intensity Objects (%),[5],2%
same,Population Membrane Permeable-Phenotype (%),[5],2%
same,Population Mitochondria Different-Phenotype (%),[5],3%
same,Population Mitotic Cells (%),[5],44%
same,Population Normal (%),[5],97%
same,Population Pyknosed Nuclei (%),[5],12%
same,Population Tubulin-Different-Phenotype (%),[5],28%
same,Total Cell Count,[5],144
same,Population Apoptotic (%),[6],50%
same,Population Fragmented Nuclei (%),[6],28%
same,Population Healthy Nuclei (%),[6],49%
same,Population Hoechst High Intensity Objects (%),[6],1%
same,Population Membrane Permeable-Phenotype (%),[6],7%
same,Population Mitochondria Different-Phenotype (%),[6],5%
same,Population Mitotic Cells (%),[6],50%
same,Population Normal (%),[6],98%
same,Population Pyknosed Nuclei (%),[6],22%
same,Population Tubulin-Different-Phenotype (%),[6],35%
same,Total Cell Count,[6],110
same,Population Apoptotic (%),[7],48%
same,Population Fragmented Nuclei (%),[7],11%
same,Population Healthy Nuclei (%),[7],74%
same,Population Hoechst High Intensity Objects (%),[7],2%
same,Population Membrane Permeable-Phenotype (%),[7],1%
same,Population Mitochondria Different-Phenotype (%),[7],7%
same,Population Mitotic Cells (%),[7],52%
same,Population Normal (%),[7],97%
same,Population Pyknosed Nuclei (%),[7],13%
same,Population Tubulin-Different-Phenotype (%),[7],30%
same,Total Cell Count,[7],190
same,Population Apoptotic (%),[8],50%
same,Population Fragmented Nuclei (%),[8],22%
same,Population Healthy Nuclei (%),[8],55%
same,Population Hoechst High Intensity Objects (%),[8],8%
same,Population Membrane Permeable-Phenotype (%),[8],6%
same,Population Mitochondria Different-Phenotype (%),[8],2%
same,Population Mitotic Cells (%),[8],50%
same,Population Normal (%),[8],92%
same,Population Pyknosed Nuclei (%),[8],22%
same,Population Tubulin-Different-Phenotype (%),[8],48%
same,Total Cell Count,[8],175
same,Population Apoptotic (%),[9],62%
same,Population Fragmented Nuclei (%),[9],21%
same,Population Healthy Nuclei (%),[9],66%
same,Population Hoechst High Intensity Objects (%),[9],5%
same,Population Membrane Permeable-Phenotype (%),[9],1%
same,Population Mitochondria Different-Phenotype (%),[9],5%
same,Population Mitotic Cells (%),[9],37%
same,Population Normal (%),[9],94%
same,Population Pyknosed Nuclei (%),[9],12%
same,Population Tubulin-Different-Phenotype (%),[9],30%
same,Total Cell Count,[9],135
same,Population Apoptotic (%),[10],75%
same,Population Fragmented Nuclei (%),[10],26%
same,Population Healthy Nuclei (%),[10],60%
same,Population Hoechst High Intensity Objects (%),[10],2%
same,Population Membrane Permeable-Phenotype (%),[10],8%
same,Population Mitochondria Different-Phenotype (%),[10],3%
same,Population Mitotic Cells (%),[10],25%
same,Population Normal (%),[10],97%
same,Population Tubulin-Different-Phenotype (%),[10],55%
same,Total Cell Count,[10],99
same,Population Apoptotic (%),[11],63%
same,Population Fragmented Nuclei (%),[11],13%
same,Population Healthy Nuclei (%),[11],73%
same,Population Hoechst High Intensity Objects (%),[11],5%
same,Population Membrane Permeable-Phenotype (%),[11],3%
same,Population Mitochondria Different-Phenotype (%),[11],10%
same,Population Mitotic Cells (%),[11],36%
same,Population Normal (%),[11],94%
same,Population Pyknosed Nuclei (%),[11],12%
same,Population Tubulin-Different-Phenotype (%),[11],40%
same,Total Cell Count,[11],187
same,Population Apoptotic (%),[12],51%
same,Population Fragmented Nuclei (%),[12],33%
same,Population Healthy Nuclei (%),[12],49%
same,Population Hoechst High Intensity Objects (%),[12],6%
same,Population Mitochondria Different-Phenotype (%),[12],4%
same,Population Mitotic Cells (%),[12],48%
same,Population Normal (%),[12],93%
same,Population Pyknosed Nuclei (%),[12],17%
same,Population Tubulin-Different-Phenotype (%),[12],43%
